Results on 1 compound are retold here after ChEMBL document CHEMBL4007469, “Design and synthesis of dalbergin analogues and evaluation of anti-osteoporotic activity” (Bioorg Med Chem Lett, 2017).

The nature of assay [1]: Induction of osteoblast differentiation in mouse calvarial cells assessed as increase in BMP2 mRNA expression at 1 pM after 24 hrs by qRT-PCR method relative to control. The format is functional, Calvarial cell. An outline of the steps: (§1)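 Mouse calvarial osteoblasts exposed to 1 pM for 24 h; BMP2, RunX2 and COL1 mRNA by quantitative PCR with GAPDH as internal control. Mean ± SE of three independent experiments versus untreated cells.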

Assay [2] in a line: Induction of mineralization in mouse calvarial cells assessed as increase in COL1 mRNA expression at 1 pM after 24 hrs by qRT-PCR method relative to control. The format is functional, Calvarial cell. An outline of the steps: as §1
The test system of assay [3] is Mus musculus. Put plainly: In vivo induction of osteogenesis in Balb/c mouse assessed as bone formation at 5 mg/kg/day, sc over calvarial surface for 5 consecutive days by hematoxylin and eosin staining based fluorescence microscopic method. The format is functional, organism-based. The method, boiled down: (§2)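 Three-week-old Balb/c mice (3 per group) injected subcutaneously over the calvarial surface daily for 5 consecutive days at 0.1, 0.5, 1 and 5 mg/kg/day. Calvaria fixed in 4% formaldehyde, paraffin-embedded, H&E-stained; tetracycline and calcein (20 mg/kg each, ip) given for MAR/BFR histomorphometry; calvarial mRNA by RT-PCR. Mean ± SE, three independent experiments, versus untreated.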

The subject of assay [4] is Mus musculus. The experiment in a line: In vivo induction of osteogenesis in Balb/c mouse assessed as increase in ALP mRNA level in calvaria at 1 mg/kg/day, sc over calvarial surface for 5 consecutive days by RT-PCR method relative to control. Format: functional. The method, boiled down:
as §2

Assay [5] relates to Mus musculus. The experiment in a line: Anti-osteoporotic activity in ovariectomized postmenopausal Balb/c mouse model assessed as improvement in micro-artchitectural parameter in vertebrae by measuring trabecular separation at 1 mg/kg, po qd via gavage for 6 weeks by micro CT-scan analysis (reference value: 0.288 +/- 0.021 millimeter). The format is functional. The method, boiled down: (§3)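 Female Balb/c mice, 8 weeks old, ovariectomized, 6 weeks osteopenia development, then 1.0 mg/kg/day or gum acacia vehicle by oral gavage once daily for 6 weeks (sham, OVx and treated groups). Bones collected after sacrifice for micro-CT of trabecular microarchitecture (BV/TV, Tb.N, Tb.Th, Tb.Sp, SMI) and biomechanical testing of femur and vertebrae (energy, stiffness); mean ± SE versus OVx.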

The test system of assay [6] is Mus musculus. Put plainly: Anti-osteoporotic activity in ovariectomized postmenopausal Balb/c mouse model assessed as induction of femur bone marrow cell mineralization at 1 mg/kg, po qd via gavage for 6 weeks measured on day 21 post dose by alizarin red-S staining based assay relative to control. Format: functional. The method, boiled down:
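Ovariectomized 8-week-old female Balb/c mice given 1.0 mg/kg/day orally by gavage for 6 weeks; bone marrow cells then cultured ex vivo. ALP activity read at 405 nm; mineralized nodules stained with Alizarin Red at day 21 of culture. Mean ± SE versus OVx group.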

For assay [7], the system named is Mus musculus. Put plainly: Anti-osteoporotic activity in ovariectomized postmenopausal Balb/c mouse model assessed as femur bone breaking strength by measuring stiffness at 1 mg/kg, po qd via gavage for 6 weeks by micro CT-scan analysis (reference value: 34.3 +/- 1.84 N/mm). The format is functional. The method, boiled down:
as §3

For assay [8], the system named is Mus musculus. The experiment in a line: Anti-osteoporotic activity in ovariectomized postmenopausal Balb/c mouse model assessed as vertebrae compressive strength by measuring energy at 1 mg/kg, po qd via gavage for 6 weeks by micro CT-scan analysis (reference value: 224.75 +/- 1.06 mJ). Format: functional. The method, boiled down: as §3
Assay [9] relates to Mus musculus. The experiment in a line: Anti-osteoporotic activity in ovariectomized postmenopausal Balb/c mouse model assessed as increase in Osx gene expression in femur bone at 1 mg/kg, po qd via gavage for 6 weeks by RT-PCR method. The format is functional, organism-based. An outline of the steps:
(§4)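 Eight-week-old female Balb/c mice, ovariectomized and left 6 weeks for osteopenia to develop; groups sham+vehicle, OVx+vehicle, OVx+1.0 mg/kg/day, dosed once daily by oral gavage for 6 weeks in gum acacia/distilled water vehicle. Mice kept at 21°C, 12 h light/dark, chow and water ad libitum. Femoral bone mRNA or serum measured after sacrifice; mean ± SE versus OVx group.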

In assay [10] the test system is Mus musculus. The experiment in a line: Anti-osteoporotic activity in ovariectomized postmenopausal Balb/c mouse model assessed as increase in OCN gene expression in femur bone at 1 mg/kg, po qd via gavage for 6 weeks by RT-PCR method. Format: functional, organism-based. The method, boiled down: as §4
In assay [11] the test system is Mus musculus. Put plainly: Anti-osteoporotic activity in ovariectomized postmenopausal Balb/c mouse model assessed as increase in COL1 gene expression in femur bone at 1 mg/kg, po qd via gavage for 6 weeks by RT-PCR method. The format is functional, organism-based. An outline of the steps:
as §4

The test system of assay [12] is Mus musculus. Put plainly: Anti-osteoporotic activity in ovariectomized postmenopausal Balb/c mouse model assessed as decrease in RANKL mRNA expression at 1 mg/kg, po qd via gavage for 6 weeks by RT-PCR method. The format is functional, organism-based. An outline of the steps:
as §4

In assay [13] the test system is Mus musculus. Put plainly: Anti-osteoporotic activity in ovariectomized postmenopausal Balb/c mouse model assessed as decrease in TRAP mRNA expression at 1 mg/kg, po qd via gavage for 6 weeks by RT-PCR method. The format is functional, organism-based. The method, boiled down:
as §4

The subject of assay [14] is Mus musculus. Put plainly: Osteogenic activity in Balb/c mouse drill-hole fracture model assessed as increase in aggrecan mRNA level at 1 mg/kg, po qd via gavage for 21 days by RT-PCR method.
For assay [15], the system named is Mus musculus. Put plainly: Osteogenic activity in Balb/c mouse drill-hole fracture model assessed as trabecular thickness at 1 mg/kg, po qd via gavage for 21 days by micro-CT method (reference value: 0.111 +/- 0.006 millimeter).

Calls of active or inactive are those of the source. The rule behind the calls is not given here.

On to `COc1cc2oc(=O)cc(-c3ccccc3)c2cc1OCCCCCN1CCN(C)CC1`, for which the “fold change (FC)” value in [1] came to 2; in assay [2], 6; in [4], 5. Also, the result in assay [3] was inactive. Moreover, the Activity in assay [5] was 0.167 mm; in [6], 50%; in [7], 53.55 N/mm; in assay [8], 262.55 mJ; in [15], 0.166 mm. In addition, the result in [9], in assay [10], in [11], in [12], in [13] and in assay [14] was Active.
